HSP90 inh: inhibitors of HSP90 luciferase refolding in rabbit reticulocyte lysate | luciferase refolding luminescence, 3 h | inhibition, % at 5.6 µM | 0.91% of 290,000 active | AID 1789;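 active means inhibition above the screen-wide mean plus 3 SD, computed separately per campaign, cut at about 16% in these data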;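 further: 0% = DMSO wells and 100% = 60 µM geldanamycin wells; inhibitors lower the luminescence because luciferase stays unfolded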
HSF1 inhib: HSF1 inhibition. NIH3T3-HGL HSE-luciferase, MG132-induced, luminescence 8 h; hits give low values. 0.77% of 300,000 active. activity change, negative = inhibition, % at 7.5 µM (by protocol);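 active means more than half of replicate wells show activity change below -50%, luminescence cut by over half; inconclusive means some wells, but at most half, below -50%; inactive means no replicate well below -50%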;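 further: luciferase reports HSF-1 transcriptional activity via heat shock element; 0% = median of DMSO wells and -100% = zero luminescence signal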
DNA FID counter: counter-screen for HCV NS3 helicase inhibitors: DNA intercalator displacement; DNA fluorescent intercalator displacement, fluorescence; inhibition, % at 7.9 µM; 0.17% of 290,000 active; in the data active means inhibition above about 37%;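 further: 0% = vehicle and 100% = reference compound; higher means more ethidium bromide displaced from hairpin DNA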
NS3 helicase inh: inhibitors of Hepatitis C virus NS3 helicase | NS3 helicase DNA unwinding, Cy5 molecular beacon fluorescence | inhibition, % at 10.9 µM | 0.56% of 290,000 active | AID 1800;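 active means inhibition above the mean of all tested compounds plus 3 SD, set per campaign, cut at about 35% in these data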;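 further: 0% = DMSO wells and 100% = thioflavine S control wells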
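Assay system: hepatitis C virus NS3 helicase domain fragment enzyme. Also added: annealed dual-labelled DNA beacon duplex, ATP-started. Timing: 1 h reaction at 25 °C, ATP-initiated. Technique: Cy5 fluorescence at 0 and 60 min, beacon hairpin quenching. Evaluation: % inhibition of unwinding. Replication: one well per compound.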
core dimer inh: HCV core protein dimerization inhibition. inhibition, % at 5 µM. TR-FRET GST/Flag-core106 dimerization, 1536-well. 0.33% of 300,000 active;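 active means inhibition above the mean of all tested compounds plus 3 SD, set per screening campaign, cut at about 45% in these data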
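test system = GST/Flag-tagged HCV core106 proteins | probe or stimulus = Eu donor and XL665 acceptor anti-tag antibodies | times = compound-protein-antibody incubation 4 h at 22.5 °C | signal = TR-FRET, excitation 340 nm, emission 617 and 671 nm | measure = percent inhibition of core106 dimerization signal | controls = wells lacking GST-core106 and wells with excess unlabelled core106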
HSF1 activator: increases HSF-1 driven luciferase reporter signal. activation, % at 9 µM. NIH3T3-HGL HSF-1 luciferase reporter, MG132, 8 h; 100% = twice DMSO control signal. 1.7% of 300,000 active. AID 504408;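 active means mean replicate activation of at least 50% with a set share of replicates each reaching 50%; inconclusive means only one of those two conditions met; inactive means mean below 50% and too few replicates reaching it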;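 further: 0% = median of the neutral control wells and 100% = twice that signal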
* hit, by the source's call; ? = inconclusive; / = not tested or not shown. The list is not random: actives were taken first. Their share in the collection is about 3.9%.

SMILES	HSP90 inh	HSF1 inhib	DNA FID counter	NS3 helicase inh	core dimer inh	HSF1 activator
Cc1ccc([N+](=O)[O-])cc1NC(=O)c1cccnc1	-3	-10	0	4	6	0
Cc1ccccc1N=C1SC(CC(=O)Nc2ccc3ccccc3c2)C(=O)N1Cc1ccccn1 (centres undefined)	-4	19	-17	-17	14	57*
COc1ccc(S(=O)(=O)N2CCC(C(=O)N3CCCCCC3)CC2)cc1	4	-10	-22	-1	0	-6
CCC(=O)Nc1nnc(SCC(=O)NCCc2ccc(OC)c(OC)c2)s1	-3	-6	-3	12	1	-7
COc1ccc(C)cc1-n1c(=O)c2ccccc2c2ccccc2c1=O	2	236	-13	12	/	315*
Cc1ccc(CNC(=O)CNS(=O)(=O)c2ccc(Br)s2)cc1	3	-3	-17	5	-15	2
CCCCOc1ccc(/C=C/C(=O)OCC(=O)c2c(N)n(C)c(=O)n(C)c2=O)cc1OCC	-5	-4	-3	-11	11	4
O=C(Nc1cccc(F)c1)N1CCC(c2ccccc2)CC1	-4	0	-13	-5	4	24
O=C(COc1ccccc1)Nc1ccc(CSc2ccccc2)cc1	-2	-13	-2	-2	6	-24
Cc1cccc(CN2CCN(c3nc4nonc4nc3NC3CC3)CC2=O)c1	-3	9	-7	2	0	-3
C#CCOCCOCCOCCNc1nc(N2CCN(C(=O)[C@H](CCC(=O)O)n3cc(C(N)CC(C)C)nn3)CC2)nc(N2CCN(C(=O)[C@H](Cc3ccc(O)cc3)n3cc(C(N)CC(C)C)nn3)CC2)n1 (some centres undefined)	8	4	12	-17	0	-8
Cc1cccc(-c2noc(-c3ccccc3C(=O)NCc3ccco3)n2)c1	2	29	-13	18	1	64*
CCOc1cc(CO)cc(Br)c1OCC(=O)O	3	-1	-11	12	17	0
Cc1ccc(NC(=O)c2ccccn2)c(Br)c1	-1	30	-3	7	1	58*
Cc1cc(NS(=O)(=O)c2ccc(NC(=S)NC(=O)c3ccc(C(C)(C)C)cc3)cc2)no1	-3	0	-4	23	23	5
COc1ccccc1-c1ccc(SCC(=O)Nc2cc(C)on2)nn1	3	39	-15	-9	0	60*
CCOC(=O)c1c(NC(=O)C2COc3ccccc3O2)sc2c1CC(C)(C)NC2(C)C (centres undefined)	7	30	43*	-77	-6	?
CC1CN(c2nc3ccccc3cc2-c2ccccc2)CC(C)O1 (centres undefined)	0	4	-16	8	-3	0
CCCS(=O)(=O)c1nc(S(=O)(=O)c2ccc(C)cc2)c(N2CCC(C)CC2)s1	6	2	-41	-4	11	21
O=C(O)c1ccc([N+](=O)[O-])c(CS(=O)(=O)c2ccc(Cl)cc2)c1	2	2	1	9	-5	-14
CCOC(=O)c1cc(-c2ccco2)nc2c1c(C)nn2-c1ccccc1	-1	-7	-6	31	59*	-10
COCCNC(=O)CSC1=N/C(=C/c2ccc(Cl)c(Cl)c2)C(=O)N1c1ccccc1F	3	-61*	-10	0	5	-69
Cc1ccc(NC(=O)COC(=O)[C@H](C)N2C(=O)C3CC=CCC3C2=O)cc1S(=O)(=O)N(C)C (some centres undefined)	2	19	-18	-3	0	68*
O=C(NNC(=S)Nc1ccc(Cl)cc1)c1ccccc1OC(F)F	-2	19	-4	2	-12	59*
O=C(OC1CCCCC1)c1ccc2c(c1)C1C=CCC1C(C(=O)O)N2 (centres undefined)	-1	/	-17	40*	/	/
SMILES	HSP90 inh	HSF1 inhib	DNA FID counter	NS3 helicase inh	core dimer inh	HSF1 activator
O=C(CCCC(=O)OCC(=O)c1ccc(Cl)cc1)NC1CCCCC1	2	-8	-25	15	1	6
C#CCOCCOCCOCCNc1nc(N2CCN(C(=O)[C@H](Cc3ccc(O)cc3)n3cc([C@@H](N)CC(C)C)nn3)CC2)nc(N2CCN(C(=O)[C@H](Cc3cc4ccccc4[nH]3)n3cc([C@@H](N)CC(C)C)nn3)CC2)n1	9	1	37*	-74	-4	-19
O=C(CCl)Nc1cccc(Oc2ccccc2)c1	2	37	0	-2	3	74*
COc1ccc(CC(=O)N2N=C(c3ccncc3)CC2(O)C(F)(F)F)cc1 (centres undefined)	-1	3	-18	-9	1	-24
COc1ccc2nc(Nc3ccccc3)sc2c1	3	12	-2	-12	-4	68*
Cc1ccc(-c2cc(C(=O)NCc3ccco3)c3ccccc3n2)s1	3	7	0	10	47*	15
CC(=O)Cn1c(=O)oc2ccccc21	-2	-10	-2	3	-4	8
CCOc1cccc2sc(N(CCCN(C)C)C(=O)c3ccc(S(=O)(=O)N(CC)Cc4ccccc4)cc3)nc12	8	-1	37*	-42	-10	7
N#Cc1c(N)n(CCNC(=O)c2ccccc2)c2nc3ccccc3nc12	2	8	-6	-2	6	1
Cc1ccc2nc(-c3ccc(SCC(=O)N4CCc5ccccc54)nc3)[nH]c2c1	-3	85	-2	-13	-29	102*
CC(C)(C)NC(=O)COC(=O)c1ccccc1OCC(=O)Nc1ccc(Br)cc1	2	40	-8	3	-1	69*
COc1ccc(C(C(=O)Nc2ccc(F)cc2)N(C(=O)Cn2nnc3ccccc32)C2CC2)cc1 (centres undefined)	-2	-1	-11	-2	5	-12
Cc1cc(NC(=O)CSc2nnc(C)n2C)no1	-1	-59*	-3	3	-6	-68
COc1cccc(OCCCOc2ccc([N+](=O)[O-])cc2Cl)c1	1	0	-2	0	-1	3
CCn1c(SCC(=O)N2CCCCCC2)nc2ccccc2c1=O	3	4	-33	-6	8	14
COc1ccccc1CNC(=O)COC(=O)c1cc(-c2ccco2)nc2ccccc12	2	-1	-28	34	69*	-14
CCOC(=O)c1ccc(NC(=O)CSc2nc3c(c(=O)n2-c2ccccc2OC)SCC3)cc1	/	0	/	/	24	-21
COc1ccc(Cl)cc1S(=O)(=O)N1CCCC(C(=O)NCc2ccccc2)C1 (centres undefined)	-2	0	-28	-13	6	-13
N#Cc1ccccc1CSc1nc2ccc(NC(=O)c3ccccc3C(=O)O)cc2s1	2	14	4	-5	47*	48
O=C(Cc1coc2ccc3ccccc3c12)N1CCc2ccccc21	1	14	-4	-1	9	-1
O=c1[nH]c(CSc2ncnc3sccc23)nc2cc(C(F)(F)F)ccc12	4	1	-6	3	10	-12
Cc1cc(C)c(OCCCCCn2ccnc2)c(C)c1	8	0	9	13	/	14
O=C(NCCc1ccccc1)c1cccc(Br)c1	3	37	-5	-2	-4	65*
